Experimental data: ChEMBL document CHEMBL3593159, “Identification of 5-nitrofuran-2-amide derivatives that induce apoptosis in triple negative breast cancer cells by activating C/EBP-homologous protein expression” (Bioorg Med Chem, 2015)

Tests used:
HCC1806 = experiment: Cytotoxicity against human HCC1806 cells assessed as reduction in cell viability incubated for 3 days by cell-titer-Glo reagent based assay; type: functional; settings: for IC50: HCC1806, 72 h
In short: (§1)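 Viability by CellTiter-Glo (ATP read-out). Cells plated at 3 × 10³/well in 384-well format overnight, then exposed to compound over a range (0.125–20 µM for initial series) for 3 d in RPMI 1640 with 10% FBS at 37°C, 5% CO₂. IC₅₀ fitted from dose–response curve.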

HCC38 = experiment: Cytotoxicity against human HCC38 cells assessed as reduction in cell viability incubated for 3 days by cell-titer-Glo reagent based assay; type: functional; settings: for IC50: HCC38, 72 h; in short: as §1
HCC1143 = experiment: Cytotoxicity against human HCC1143 cells assessed as reduction in cell viability incubated for 3 days by cell-titer-Glo reagent based assay; type: functional; settings: for IC50: HCC1143, 72 h; in short: as §1
HEK-293T = experiment: Increase in CHOP expression in HEK293T cells stably transfected with luciferase gene at 10 uM incubated for 24 hrs by luciferase reporter gene assay; type: functional, Homo sapiens
In short: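 HEK293T cells stably carrying CHOP-, ERSE- or UPRE-luciferase reporters plated 7 × 10³/well in 384-well plates, after 16 h given compound (10 µM), tunicamycin 1 µg/mL or DMSO for 24 h; luciferase by Bright-Glo. Means of 4 replicate wells, representative of 3 experiments.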

HEK293 = experiment: Increase in CHOP mRNA expression in HEK293 cells at 10 uM incubated for 24 hrs by qRT-PCR method; type: functional, Homo sapiens
In short: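 HEK293 cells given 10 µM compound or DMSO for 24 h; CHOP mRNA by qRT-PCR. Means of 3 replicate wells, 3 independent experiments, Student's t-test vs control.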

Compound `O=C(Nc1cc(Cl)ccc1Cl)c1ccc([N+](=O)[O-])o1` has an IC50 (HCC1806) of 8.6 µM.

Work on `O=C(Nc1ccc(N2CCCCC2)c(F)c1)c1ccco1` yielded an IC50 (HCC1806) of over 40 µM.

Work on `CCc1ccc(NC(=O)c2ccc([N+](=O)[O-])o2)cc1` yielded an IC50 (HCC1806) of 5 µM.

In the case of `O=C(Nc1ccc(N2CCOCC2)c(Br)c1)c1ccco1`, the IC50 (HCC1806) is reported as over 40 µM.

With `Cc1cccc(NC(=O)c2ccc([N+](=O)[O-])o2)c1C` the IC50 (HCC1806) was 9.7 µM.

`O=C(Nc1cccc(OC(F)(F)F)c1)c1ccc([N+](=O)[O-])o1` gave an IC50 (HCC1806) of 19.6 µM.

Compound `CCC1CCN(c2ccc(NC(=O)c3ccco3)cc2Cl)CC1` has an IC50 (HCC1806) of over 40 µM.

`O=C(Nc1ccc(N2CCOCC2)c(Cl)c1)c1ccc([N+](=O)[O-])o1` gave an IC50 (HCC1806) of 2.6 µM, an IC50 (HCC38) of 2 µM and an IC50 (HCC1143) of 2.5 µM.

`O=C(Nc1cc(C(F)(F)F)ccc1Cl)c1ccc([N+](=O)[O-])o1` was tested, and the IC50 (HCC1806) was 5.1 µM.

`CC(C)Cc1ccccc1NC(=O)c1ccc([N+](=O)[O-])o1` showed an IC50 (HCC1806) of over 40 µM.

With `O=C(Nc1ccc(I)cc1)c1ccc([N+](=O)[O-])o1` the Activity (HCC1806) was “Dose-dependent effect”, the IC50 (HCC1806) was 6.2 µM and the Activity (HCC38) was “Dose-dependent effect”. The IC50 (HCC38) was 8.7 µM, the “fold change (FC)” value (HEK-293T) was 24 and the Activity (HCC1143) was “Dose-dependent effect”. For the same compound, the IC50 (HCC1143) was 9.5 µM and the “fold change (FC)” value (HEK293) was 30.
